# BindingDB's records for doi:10.1016/j.ejmech.2020.112417 (University of Houston, 2020)
# Biological target: Nucleotide-binding oligomerization domain-containing protein 2 (Homo sapiens, UniProt Q9HC29)
# Assay: Inhibition of human NOD2 expressed in HEK293 cells coexpressing NFkappaB-SEAP reporter measured after 7 to 9 hrs by HEKBIue reporter assay
# Method in brief: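 IC50 values reported as the mean of two or three determinations ± standard deviation.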
# Chain of Nucleotide-binding oligomerization domain-containing protein 2 (Q9HC29 whole entry, the tested form may be a part): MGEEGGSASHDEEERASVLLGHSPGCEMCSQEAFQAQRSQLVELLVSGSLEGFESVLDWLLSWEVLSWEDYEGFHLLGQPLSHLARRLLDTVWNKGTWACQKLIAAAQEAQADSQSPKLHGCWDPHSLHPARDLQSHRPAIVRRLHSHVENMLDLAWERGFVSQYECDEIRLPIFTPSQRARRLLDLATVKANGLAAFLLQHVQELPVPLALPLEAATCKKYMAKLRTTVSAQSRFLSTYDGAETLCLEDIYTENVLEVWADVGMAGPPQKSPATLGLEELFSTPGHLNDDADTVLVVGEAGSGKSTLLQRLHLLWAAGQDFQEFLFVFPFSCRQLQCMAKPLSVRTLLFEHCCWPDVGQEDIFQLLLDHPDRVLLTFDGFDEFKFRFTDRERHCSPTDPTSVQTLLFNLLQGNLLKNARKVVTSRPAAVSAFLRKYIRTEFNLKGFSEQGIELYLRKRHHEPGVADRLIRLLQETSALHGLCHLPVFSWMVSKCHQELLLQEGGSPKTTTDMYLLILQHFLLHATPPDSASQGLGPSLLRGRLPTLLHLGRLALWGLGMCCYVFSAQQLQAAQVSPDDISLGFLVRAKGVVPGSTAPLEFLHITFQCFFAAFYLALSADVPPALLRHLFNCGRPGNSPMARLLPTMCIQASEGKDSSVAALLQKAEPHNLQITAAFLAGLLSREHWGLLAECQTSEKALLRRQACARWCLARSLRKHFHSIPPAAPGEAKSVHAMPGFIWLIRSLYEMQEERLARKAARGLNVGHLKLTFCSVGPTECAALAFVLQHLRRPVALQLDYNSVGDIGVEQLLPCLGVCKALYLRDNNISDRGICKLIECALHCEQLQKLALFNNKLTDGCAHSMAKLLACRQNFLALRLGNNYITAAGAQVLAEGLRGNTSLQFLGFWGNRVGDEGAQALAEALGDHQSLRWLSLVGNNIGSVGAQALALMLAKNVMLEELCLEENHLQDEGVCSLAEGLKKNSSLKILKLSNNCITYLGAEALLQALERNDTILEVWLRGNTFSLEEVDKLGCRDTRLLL
row,Compound,IC50 [nM]
1,COc1cc(NS(C)(=O)=O)cc(-c2cc(-c3ccc(N4CCNCC4)cc3)cnc2C)c1,3700
2,CCS(=O)(=O)Nc1cc(OC)cc(-c2cc(-c3ccc(N4CCNCC4)cc3)cnc2C)c1,5240
3,CCCS(=O)(=O)Nc1cc(OC)cc(-c2cc(-c3ccc(N4CCNCC4)cc3)cnc2C)c1,2670
4,COc1cc(NS(=O)(=O)C(C)C)cc(-c2cc(-c3ccc(N4CCNCC4)cc3)cnc2C)c1,523
5,COc1cc(NS(C)(=O)=O)cc(-c2cc(-c3ccc(N4CCNCC4)cc3)cnc2N)c1,390
6,CCCS(=O)(=O)Nc1cc(OC)cc(-c2cc(-c3ccc(N4CCNCC4)cc3)cnc2N)c1,243
7,COc1cc(NS(=O)(=O)C(C)C)cc(-c2cc(-c3ccc(N4CCNCC4)cc3)cnc2N)c1,121
8,COc1cc(NS(=O)(=O)c2ccccc2)cc(-c2cc(-c3ccc(N4CCNCC4)cc3)cnc2N)c1,53
9,CCOc1cc(NS(=O)(=O)C(C)C)cc(-c2cc(-c3ccc(N4CCNCC4)cc3)cnc2N)c1,46
10,CC(C)Oc1cc(NS(=O)(=O)C(C)C)cc(-c2cc(-c3ccc(N4CCNCC4)cc3)cnc2N)c1,323
11,CCCS(=O)(=O)Nc1cc(-c2cc(-c3ccc(N4CCNCC4)cc3)cnc2N)ccc1OC,420
12,CCCS(=O)(=O)Nc1cc(-c2cc(-c3ccc(N4CCNCC4)cc3)cnc2N)ccc1O,> 5000
13,CCCS(=O)(=O)Nc1cc(-c2cc(-c3ccc(N4CCNCC4)cc3)cnc2N)ccc1C,1060
14,CCCS(=O)(=O)Nc1cc(-c2cc(-c3ccc(N4CCNCC4)cc3)cnc2N)cc(OC)c1OC,1
15,CCCS(=O)(=O)Nc1cc(-c2cc(-c3ccc(N4CCNCC4)cc3)cnc2N)cc2c1OCCO2,2460
16,CCCS(=O)(=O)Nc1cc(-c2cc(-c3ccc(N4CCNCC4)cc3)cnc2N)cc(C)c1OC,129
17,CCCS(=O)(=O)Nc1cc(-c2cc(-c3ccc(N4CCNCC4)cc3)cnc2N)cc(F)c1OC,26
18,CCCS(=O)(=O)Nc1cc(-c2cc(-c3ccc(N4CCNCC4)cc3)cnc2N)cc(Cl)c1OC,46
19,COc1cc(-c2cc(-c3ccc(N4CCNCC4)cc3)cnc2N)cc(F)c1OC,595
20,CCCS(=O)(=O)NCc1cc(-c2cc(-c3ccc(N4CCNCC4)cc3)cnc2N)ccc1OC,1290
21,CCCS(=O)(=O)N1CCc2ccc(-c3cc(-c4ccc(N5CCNCC5)cc4)cnc3N)cc21,2430
22,CCCS(=O)(=O)N1CCOc2ccc(-c3cc(-c4ccc(N5CCNCC5)cc4)cnc3N)cc21,1010
23,CCCS(=O)(=O)Nc1cc(-c2cncc(-c3ccc(N4CCNCC4)cc3)c2)cc(F)c1OC,352
24,CCCS(=O)(=O)Nc1cc(-c2cc(-c3ccc(N4CCNCC4)cc3)cnc2C)cc(F)c1OC,2560
25,CCCS(=O)(=O)Nc1cc(-c2cc(-c3cccc(S(C)(=O)=O)c3)cnc2N)ccc1OC,2660
26,CCCS(=O)(=O)Nc1cc(-c2cc(-c3cccc(N4CCNCC4)c3)cnc2N)cc(F)c1OC,16
27,CCCS(=O)(=O)Nc1cc(-c2cc(-c3ccc(N4CCNCC4)cc3)cnc2N)cc(OC)c1C,3350
28,CCCS(=O)(=O)Nc1ccc(-c2cc(-c3ccc(N4CCNCC4)cc3)cnc2C)cc1OC,2940
